According to ChEMBL document CHEMBL4425094, “Novel Benzo[a]quinolizidine Analogs Induce Cancer Cell Death through Paraptosis and Apoptosis” (J Med Chem, 2016):
pIC50: −log10 of the molar value. The source made the active and inactive calls. The rule behind the calls is not given here.

Legend:
[1] = system: MDA-MB-231; assay: Cytotoxicity against human MDA-MB-231 cells assessed as cell growth inhibition after 24 hrs by MTT assay; assay type: functional, cell-based; details: MDA-MB-231, 24 h
Outline: (§1)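 Cells seeded 24 h in RPMI 1640 + 10% FBS. RWPE-1 was kept in K-SFM with bovine pituitary extract and EGF. Cells then exposed to compounds for 24 h at 37 °C, 5% CO2, with DMSO vehicle and docetaxel as positive control. MTT added for 4 h, absorbance read at 570 nm. Triplicate runs, IC50 reported as mean of three experiments.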

[2] = system: HeLa; assay: Cytotoxicity against human HeLa cells assessed as cell growth inhibition after 24 hrs by MTT assay; assay type: functional, cell-based; outline: as §1
[3] = system: K562; assay: Cytotoxicity against human K562 cells assessed as cell growth inhibition after 24 hrs by MTT assay; assay type: functional, cell-based; details: K562, 24 h; outline: as §1
[4] = system: PC-3; assay: Cytotoxicity against human PC3 cells assessed as cell growth inhibition after 24 hrs by MTT assay; assay type: functional, cell-based; details: PC-3, 24 h; outline: as §1
[5] = system: DU-145; assay: Cytotoxicity against human DU145 cells assessed as cell growth inhibition after 24 hrs by MTT assay; assay type: functional, cell-based; details: DU-145, 24 h; outline: as §1
[6] = system: MCF7; assay: Cytotoxicity against human MCF7 cells assessed as cell growth inhibition after 24 hrs by MTT assay; assay type: functional, cell-based; details: MCF7, 24 h; outline: as §1
[7] = system: RWPE-1; assay: Cytotoxicity against human RWPE1 cells assessed as cell growth inhibition after 24 hrs by MTT assay; assay type: cell-based; details: RWPE-1, 24 h; outline: as §1
[8] = system: PC-3; assay: Induction of morphological changes in human PC3 cells assessed as formation of massive cytoplasmic vacuoles at 1 uM after 12 hrs by confocal microscopic analysis; assay type: functional, cell-based
[9] = system: PC-3M; assay: Antitumor activity against human PC3M-lluc-C6 cells xenografted in athymic Balb/c mouse assessed as tumor growth inhibition at 15 mg/kg, ip administered every 2 days measured on day 18; assay type: functional; details: read-out: TGI
[10] = Toxicity in athymic Balb/c mouse assessed as body weight loss at 15 mg/kg, ip administered every 2 days for 18 days; assay type: organism-based; details: in vivo
Outline: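 Male athymic BALB/c-nu mice bearing subcutaneous PC3M-luc-C6 xenografts, n = 5 per group. Dosing was 15 mg/kg i.p. every 2 days for 18 days versus placebo and docetaxel 15 mg/kg groups. Body weight was recorded over the treatment period.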

[11] = system: PC-3M; assay: Antitumor activity against human PC3M-lluc-C6 cells xenografted in athymic Balb/c mouse assessed as decrease in tumor burden by measuring photon intensity at 15 mg/kg, ip measured on day 18 by bioluminescence method (reference value: 2.332 x 10^10 photons/s/cm2); assay type: functional
[12] = system: PC-3M; assay: Antitumor activity against human PC3M-lluc-C6 cells xenografted in athymic Balb/c mouse assessed as decrease in tumor burden by measuring photon intensity at 15 mg/kg, ip measured on day 9 by bioluminescence method (reference value: 6.501 x 10^9 photons/s/cm2); assay type: functional
[13] = system: PC-3; assay: Induction of autophagy in human PC3 cells transfected with mRFP-GFP-LC3 assessed as LC3 granulation of LC3 at 0.5 uM after 8 hrs by fluorescence microscopic analysis; assay type: functional, cell-based
Outline: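 PC3 cells transfected with an mRFP-GFP-LC3 reporter plasmid, then treated 8 h with 1 μM test agent or 0.5 μM rapamycin (autophagy inducer). Imaged by confocal fluorescence microscopy: yellow puncta (overlapping red/green) scored as autophagosomes, red-only puncta as autolysosomes, since GFP is quenched in acidic lysosomes.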

| SMILES | pIC50 [1] | pIC50 [2] | pIC50 [3] | pIC50 [4] | pIC50 [5] | pIC50 [6] | pIC50 [7] | Activity [8] | inhibition in vivo at 15 mg/kg [9] | Activity [10] | Activity [11] | Activity [12] | Activity [13] |
| --- | --- | --- | --- | --- | --- | --- | --- | --- | --- | --- | --- | --- | --- |
| CC(=O)O[C@@]12CO[C@@H]1C[C@H](O)[C@@]1(C)C(=O)[C@H](O)C3=C(C)[C@@H](OC(=O)[C@H](O)[C@@H](NC(=O)OC(C)(C)C)c4ccccc4)C[C@@](O)([C@@H](OC(=O)c4ccccc4)[C@H]21)C3(C)C [DOCETAXEL ANHYDROUS] | 7.49 | 7.21 | 7.41 | 7.89 | 7.59 | 7.66 | 5.76 | inactive | 92% | 13.3 g | 1.92 ×10⁹ /s/cm2 | 3.513 ×10⁹ /s/cm2 | – |
| C[C@@H]1C[C@@H](O)C[C@H]2c3cc(OCc4cc(C(F)(F)F)cc(C(F)(F)F)c4)c(OCc4cc(C(F)(F)F)cc(C(F)(F)F)c4)cc3CCN12 | 6.29 | 5.70 | 5.87 | 6.35 | 5.76 | 6.28 | 5.94 | Active | – | – | – | – | – |
| C[C@@H]1C[C@@](C)(O)C[C@H]2c3cc(OCc4cccc(F)c4)c(OCc4cccc(F)c4)cc3CCN12 | 6.23 | 6.02 | 6.00 | 6.39 | 5.67 | 6.33 | 5.73 | Active | – | – | – | – | – |
| CO[C@H]1C[C@@H]2CC[C@@H](C)[C@@](O)(O2)C(=O)C(=O)N2CCCC[C@H]2C(=O)O[C@H]([C@H](C)C[C@@H]2CC[C@@H](O)[C@H](OC)C2)CC(=O)[C@H](C)/C=C(\C)[C@@H](O)[C@@H](OC)C(=O)[C@H](C)C[C@H](C)/C=C/C=C/C=C/1C | – | – | – | – | – | – | – | – | – | – | – | – | Active |
| Cc1cc(C)cc(COc2cc3c(cc2OCc2cc(C)cc(C)c2)[C@@H]2C[C@](C)(O)C[C@@H](C)N2CC3)c1 | 5.63 | 5.90 | 5.84 | 6.05 | 5.71 | 6.30 | 5.32 | Active | – | – | – | – | – |
| Cc1cc(C)cc(COc2cc3c(cc2OCc2cc(C)cc(C)c2)[C@@H]2C[C@@H](O)C[C@@H](C)N2CC3)c1 (racemic) | 5.88 | 5.49 | 5.63 | 6.14 | 5.82 | 6.19 | 5.87 | Active | – | – | – | – | – |
